# Active and inactive are the calls of the source. The calls are words filed in the database; no cut-off is given here.
# Experiments:
# Zika virus = test: Antiviral activity against Zika virus H/PF/2013 infected in pre-seeded Huh-7 cells assessed as inhibition of viral replication incubated for 72 hrs by immunodetection based secondary yield reduction assay; format: functional, organism-based; conditions: H/PF/2013, Huh-7, 72 h
# [1] = Selectivity index, ratio of CC50 for human Huh-7 cells to IC50 for Dengue virus serotype 2 New Guinea C infected in pre-seeded Huh-7 cells assessed as inhibition of viral replication incubated for 72 hrs by immunodetection based secondary yield reduction assay; format: toxicity, cell-based; conditions: read-out: Selectivity Index
# [2] = molecular target: Fyn (Tyrosine-protein kinase Fyn) (Homo sapiens, UniProt P06241); test: Inhibition of human recombinant N terminal His6 tagged full length Fyn assessed as residual activity at 5 uM using […] as a substrate in the presence of NP-40 incubated for 10 mins by scintillation counting analysis relative to control; conditions: probe […], read-out: Activity
# Chain of Fyn (Tyrosine-protein kinase Fyn) (P06241 whole entry): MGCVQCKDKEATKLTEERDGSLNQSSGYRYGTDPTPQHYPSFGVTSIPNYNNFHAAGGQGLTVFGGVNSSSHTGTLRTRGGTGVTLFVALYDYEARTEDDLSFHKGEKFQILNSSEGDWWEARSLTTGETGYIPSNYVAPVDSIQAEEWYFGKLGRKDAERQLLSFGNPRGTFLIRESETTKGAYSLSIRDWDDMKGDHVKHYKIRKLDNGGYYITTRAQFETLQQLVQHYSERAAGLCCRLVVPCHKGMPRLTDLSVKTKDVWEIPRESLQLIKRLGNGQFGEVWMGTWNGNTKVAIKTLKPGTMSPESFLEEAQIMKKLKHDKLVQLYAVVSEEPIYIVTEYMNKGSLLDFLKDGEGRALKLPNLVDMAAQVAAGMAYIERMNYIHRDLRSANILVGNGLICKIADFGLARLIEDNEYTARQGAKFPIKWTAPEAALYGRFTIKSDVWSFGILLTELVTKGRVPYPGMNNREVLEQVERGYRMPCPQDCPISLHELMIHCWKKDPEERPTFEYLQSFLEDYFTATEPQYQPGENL
# How it was run: (§1)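 Compounds at fixed 5 μM; 10–50 ng kinase, substrate and NP-40/BSA per supplementary table, 10 μL at 30 °C for 10 min in low-binding tubes. Reactions spotted on filter, dried, scintillation counted. Mean ± SD of two independent experiments.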
# Influenza A virus [3] = test: Antiviral activity against Influenza A Puerto Rico/8/34/H1N1 infected in human A549 cells assessed as inhibition of hemagglutinin expression at 20 uM treated immediately after infection for 2 to 6 hrs followed by maintaining cells in fresh medium without compound for 24 hrs followed by infecting monolayer MDCK cells with supernatant for 24 hrs by time-of-addition assay; format: functional, organism-based; conditions: A/Puerto Rico/8/1934(H1N1), time 2-6 hrs
# How it was run: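 A549 cells infected with PR8 H1N1 received 20 μM compound immediately after adsorption for 2, 4 or 6 h, then fresh medium to 24 h; supernatants infected fresh MDCK for 24 h; anti-HA in-cell western; RFU % vs untreated infected; 4 replicates from two experiments.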
# [4] = Inhibition of DENV NS5-MTase domain using GpppA2'OMe-RNA74 as a substrate incubated for 30 mins by filter binding assay; design: species or system dengue virus type 2; conditions: read-out: IC50
# How it was run: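 MTase (1 μM) incubated with increasing inhibitor in 40 mM Tris-HCl pH 7.5, 5 mM DTT, 10 μM AdoMet ([3H]-labelled), 0.5 μM GpppA2′OMe-RNA74 substrate, 30 °C for 30 min; stopped in ice-cold 100 μM AdoHcy; DEAE filter binding, scintillation counting.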
# [5] = Inhibition of Dengue virus 2 […] RNA dependent RNA polymerase incubated for 10 mins by picogreen staining based fluorescent analysis (Rvb= 0.27+/-0.03 uM); design: species or system dengue virus type 2
# [6] = Selectivity index, ratio of CC50 for human A549 cells to IC50 for Influenza A Puerto Rico/8/34/H1N1 infected in human A549 cells; format: toxicity, cell-based; conditions: read-out: Selectivity Index
# How it was run: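 MDCK or A549 cells (2.5 × 10⁵/well) infected with A/Puerto Rico/8/34 H1N1 for 1 h at 37 °C, then washed. Compound (0.5–20 μM) added in 2% FBS medium for 24 h, with DMSO final ≤0.2%. Virus in supernatants read by hemagglutination. CC₅₀ by MTT (2 × 10⁴ cells/well, same concentrations, 24 h, absorbance 570 nm). SI = CC₅₀/IC₅₀.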
# Influenza A virus [7] = test: Antiviral activity against Influenza A Puerto Rico/8/34/H1N1 infected in human A549 cells assessed as inhibition of hemagglutinin expression at 20 uM treated post viral infection for 24 hrs followed by infection of fresh cell monolayer of A549 cells with supernatant for 24 hrs by In-cell western assay; format: functional; conditions: A/Puerto Rico/8/1934(H1N1)
# How it was run: (§2)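 A549 cells infected with PR8 H1N1 and given 20 μM compound: 2 h before infection (PRE), 1 h during adsorption (DUR), or 24 h after adsorption (POST); supernatants used to infect fresh monolayers for 24 h; anti-HA in-cell western; RFU as % of untreated infected; 3 replicates from two experiments.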
# Influenza A virus [8] = test: Antiviral activity against Influenza A Puerto Rico/8/34/H1N1 infected in human A549 cells assessed as inhibition of hemagglutinin expression at 20 uM pretreated for 2 hrs followed by infection of fresh cell monolayer of A549 cells with supernatant for 24 hrs by In-cell western assay; format: functional, organism-based; conditions: A/Puerto Rico/8/1934(H1N1); how it was run: as §2
# SARS-CoV-2 = test: Antiviral activity against SARS-COV 2 infected in monkey Vero E6 cells assessed as inhibition of viral replication at MOI of 0.01 and incubated after 2 hrs post infection for 48 hrs by direct yield reduction assay; format: functional, organism-based; conditions: Severe acute respiratory syndrome coronavirus 2, Vero C1008
# CDK9/cyclin T1 = CDK9/cyclin T1 (Homo sapiens, UniProt P50750); test: Inhibition of human full length CDK9/ His-tagged cT1 assessed as residual activity at 5 uM using CDKtide as a substrate in the presence of BSA incubated for 10 mins by scintillation counting analysis relative to control; format: protein-complex assay; conditions: full length CDK9/His-tagged cyclin T1 complex, probe CDKtide, read-out: Activity; how it was run: as §1
# Chain of CDK9/cyclin T1 (O60563 whole entry): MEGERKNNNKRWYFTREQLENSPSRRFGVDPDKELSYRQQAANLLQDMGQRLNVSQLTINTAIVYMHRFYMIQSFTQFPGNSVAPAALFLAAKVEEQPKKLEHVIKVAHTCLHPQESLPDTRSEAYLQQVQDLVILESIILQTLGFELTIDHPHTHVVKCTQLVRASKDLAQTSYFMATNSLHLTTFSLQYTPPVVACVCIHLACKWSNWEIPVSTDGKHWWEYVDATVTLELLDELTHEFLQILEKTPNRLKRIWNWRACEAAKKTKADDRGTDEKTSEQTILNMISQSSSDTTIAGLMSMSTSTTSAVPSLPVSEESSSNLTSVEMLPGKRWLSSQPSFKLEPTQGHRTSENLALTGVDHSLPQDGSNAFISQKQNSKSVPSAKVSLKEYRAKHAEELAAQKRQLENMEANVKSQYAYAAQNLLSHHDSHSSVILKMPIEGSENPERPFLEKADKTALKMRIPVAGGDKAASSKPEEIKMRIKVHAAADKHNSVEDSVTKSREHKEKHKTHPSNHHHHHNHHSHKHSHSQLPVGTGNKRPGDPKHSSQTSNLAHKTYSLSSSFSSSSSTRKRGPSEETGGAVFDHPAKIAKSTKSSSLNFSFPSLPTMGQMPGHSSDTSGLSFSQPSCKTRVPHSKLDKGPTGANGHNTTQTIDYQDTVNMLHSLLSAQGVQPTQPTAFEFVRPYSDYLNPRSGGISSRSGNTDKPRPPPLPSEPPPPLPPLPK
# Chain of CDK9/cyclin T1 (P50750 whole entry): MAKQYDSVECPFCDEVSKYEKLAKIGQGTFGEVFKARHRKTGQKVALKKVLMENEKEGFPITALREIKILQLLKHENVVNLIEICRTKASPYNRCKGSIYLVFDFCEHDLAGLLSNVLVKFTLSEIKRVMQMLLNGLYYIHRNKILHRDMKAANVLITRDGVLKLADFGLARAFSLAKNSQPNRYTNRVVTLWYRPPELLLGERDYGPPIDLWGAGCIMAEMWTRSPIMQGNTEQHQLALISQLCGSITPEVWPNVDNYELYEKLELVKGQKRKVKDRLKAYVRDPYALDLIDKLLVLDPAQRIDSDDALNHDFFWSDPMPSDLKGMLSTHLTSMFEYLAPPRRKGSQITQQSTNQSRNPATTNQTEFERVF
# [9] = Stability of the compound in presence of 40 mM H2O2 in ethanol measured after 6 days; format: physicochemical; conditions: 144 h; time 6 day
# Influenza A virus [10] = test: Antiviral activity against Influenza A Puerto Rico/8/34/H1N1 infected in MDCK cells assessed as inhibition of viral replication measured in supernatants of infected cells after 24 hrs by hemagglutination assay; format: functional, organism-based; conditions: A/Puerto Rico/8/1934(H1N1)
# Huh-7 [11] = test: Effect on formation of DENV replication complex in human Huh-7 cells assessed as reduction in expression of NS3 at 50 uM measured after 8 to 24 hrs by DAPI staining based confocal microscopy analysis; format: functional, cell-based; conditions: time 8-24 hrs
# How it was run: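 Huh-7 cells (1 × 10⁴) on coverslips infected with DENV-2 (MOI 0.05), treated (100 or 50 μM as listed), fixed in 4% paraformaldehyde at 8, 12, 16, 24 h; anti-NS3/anti-NS5 with Alexa 488/568 secondaries, DAPI; confocal, 5 random fields at 40×; % positive cells; 2-way ANOVA with Dunnett.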
# [12] = Inhibition of full length Dengue virus 2 NS5 RNA dependent RNA polymerase incubated for 10 mins by picogreen staining based fluorescent analysis (Rvb= 0.32+/-0.05 uM); design: species or system dengue virus type 2
# Influenza A virus [13] = test: Antiviral activity against Influenza A/California/04/2009H1N1 infected in human A549 cells assessed as reduction in viral protein expression at 20 uM treated for 1 hr during viral adsorption followed by staining with anti-Flu antibody observed at 24 hrs post infection by In-cell western assay; format: functional, organism-based
# Influenza A virus [14] = test: Antiviral activity against Influenza A Puerto Rico/8/34/H1N1 infected in human A549 cells assessed as reduction in viral protein expression at 20 uM treated for 1 hr during viral adsorption followed by staining with anti-Flu antibody observed at 24 hrs post infection by In-cell western assay; format: functional, organism-based; conditions: A/Puerto Rico/8/1934(H1N1)
# Calu-3 = test: Cytotoxicity against human Calu-3 cells infected with SARS-COV-2 by celltiter-glo luminescent cell viability assay; format: cell-based; conditions: calu-3
# How it was run: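 Compound-exposed cells assessed by CellTiter-Glo luminescence versus DMSO control; CC50 from dose-response.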
# Huh-7 [15] = test: Effect on formation of DENV replication complex in human Huh-7 cells assessed as reduction NS3:NS5 colocalization into nucleus at 50 uM measured after 16 to 24 hrs by DAPI staining based confocal microscopy analysis; format: functional, cell-based; conditions: time 16-24 hrs
# How it was run: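 DENV-2-infected Huh-7 cells (MOI 0.05) treated at 50 μM, fixed at 8–24 h, stained for NS3/NS5; confocal colocalization by Manders coefficients with Costes P ≥95% as signal; versus untreated control; repeated at least twice.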
smiles,measurement,setting,value
FC(F)(F)c1cccc(Nc2nc(NCCOc3ccccc3)nc3[nH]cnc23)c1,IC50,Zika virus,1.1 µM
same,selectivity ratio at 72 h,[1],77
same,"activity at 10 min, 5 µM",[2],> 98%
same,Activity,Influenza A virus [3],Active
same,IC50,[4],112 µM
same,IC50,[5],20.8 µM
same,selectivity ratio,[6],11
same,inhibition at 20 µM,Influenza A virus [7],50%
same,inhibition,Influenza A virus [8],inactive
same,IC50,SARS-CoV-2,53.4 µM
same,"activity at 10 min, 5 µM",CDK9/cyclin T1,> 98%
same,Stabilty,[9],Unstable
same,IC50,Influenza A virus [10],5.3 µM
same,Activity,Huh-7 [11],Active
same,IC50,[12],43.7 µM
same,Activity,Influenza A virus [13],Active
same,Activity,Influenza A virus [14],Active
same,CC50,Calu-3,120 µM
same,Activity,Huh-7 [15],Active
